Holding throughout (format): biochemical
The target in one assay is T1, HePTP (Homo sapiens, UniProt P35236).
T1 sequence (P35236 43-356): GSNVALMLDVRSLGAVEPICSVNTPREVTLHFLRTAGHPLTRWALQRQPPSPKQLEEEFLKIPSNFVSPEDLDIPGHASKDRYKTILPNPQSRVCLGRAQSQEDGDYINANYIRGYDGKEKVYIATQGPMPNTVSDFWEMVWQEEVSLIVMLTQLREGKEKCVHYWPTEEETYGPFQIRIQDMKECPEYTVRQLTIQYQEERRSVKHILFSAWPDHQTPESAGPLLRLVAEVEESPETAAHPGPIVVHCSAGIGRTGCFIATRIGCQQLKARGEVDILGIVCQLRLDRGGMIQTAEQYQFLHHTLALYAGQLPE
In words: PTP assay, HePTP.

The target in another assay is PTPRB (Homo sapiens, UniProt P23467). In words: PTP assay, PTPRB. The settings on record: for Km / kcat / kcat/KM x10^6: catalytic domain, 100 mM HEPES pH 7.4, monitored at 282 nm.
Chain of PTPRB (P23467 1686-1971): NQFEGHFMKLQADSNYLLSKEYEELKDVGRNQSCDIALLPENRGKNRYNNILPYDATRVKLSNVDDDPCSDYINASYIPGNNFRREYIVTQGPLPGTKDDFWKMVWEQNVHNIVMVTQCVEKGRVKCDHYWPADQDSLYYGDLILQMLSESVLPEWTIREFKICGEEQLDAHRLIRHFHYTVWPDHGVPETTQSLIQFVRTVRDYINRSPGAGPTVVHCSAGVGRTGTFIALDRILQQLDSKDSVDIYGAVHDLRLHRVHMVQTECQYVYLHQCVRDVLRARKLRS
A further assay concerns the target T2, PTPRC (Homo sapiens, UniProt P08575).
T2 sequence (P08575 620-1236): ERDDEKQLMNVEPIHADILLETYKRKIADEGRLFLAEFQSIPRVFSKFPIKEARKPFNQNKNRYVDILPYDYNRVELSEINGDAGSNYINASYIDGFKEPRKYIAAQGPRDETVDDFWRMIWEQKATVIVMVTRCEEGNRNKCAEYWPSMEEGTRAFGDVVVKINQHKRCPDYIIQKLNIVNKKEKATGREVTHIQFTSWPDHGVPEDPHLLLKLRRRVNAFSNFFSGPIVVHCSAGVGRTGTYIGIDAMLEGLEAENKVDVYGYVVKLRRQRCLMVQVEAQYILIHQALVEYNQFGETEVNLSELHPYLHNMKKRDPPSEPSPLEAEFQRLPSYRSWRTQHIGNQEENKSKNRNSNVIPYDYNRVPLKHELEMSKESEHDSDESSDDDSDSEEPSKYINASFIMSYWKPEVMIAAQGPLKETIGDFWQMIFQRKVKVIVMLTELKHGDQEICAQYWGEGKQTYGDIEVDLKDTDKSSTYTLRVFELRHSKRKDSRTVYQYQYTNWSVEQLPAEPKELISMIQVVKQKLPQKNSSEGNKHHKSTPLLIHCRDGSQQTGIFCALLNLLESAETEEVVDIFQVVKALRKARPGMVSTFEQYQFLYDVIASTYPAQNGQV
In words: PTP assay, PTPRC. The conditions noted are these: for Km / kcat / kcat/KM x10^6: catalytic domain, 100 mM HEPES pH 7.4, monitored at 282 nm. An outline of the steps:
(§1)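 His-tagged catalytic domains were made in E. coli: PTPD2 aa 876–1187 and PTPRC aa 620–1236 with N-terminal tags, PTPD1 aa 875–1174 and SHP-2 aa 199–593 with C-terminal tags. Enzyme was added at 0.5–20000 nM final. A282 (Δε 1102 M−1 cm−1) was followed. Constants came from Michaelis–Menten fits of initial rates (<60 s), or from fits of progress curves run to substrate depletion.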

For a further assay, the target named is T3, PTPH1 (Homo sapiens, UniProt P26045).
T3 sequence (P26045 628-909): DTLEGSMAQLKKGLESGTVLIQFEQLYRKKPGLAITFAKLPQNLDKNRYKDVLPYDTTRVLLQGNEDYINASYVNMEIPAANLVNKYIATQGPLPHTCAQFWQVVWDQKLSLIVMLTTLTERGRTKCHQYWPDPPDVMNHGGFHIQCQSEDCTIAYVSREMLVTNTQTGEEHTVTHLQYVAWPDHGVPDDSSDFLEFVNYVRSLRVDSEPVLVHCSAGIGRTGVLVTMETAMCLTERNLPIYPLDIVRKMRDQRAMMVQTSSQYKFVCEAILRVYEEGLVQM
In words: PTP assay, PTPH1. The conditions noted are these: for Km / kcat / kcat/KM x10^6: catalytic domain, 100 mM HEPES pH 7.4, monitored at 282 nm.

A further assay concerns the target T4, PTPD2 (Homo sapiens, UniProt Q15678).
T4 sequence (Q15678 876-1187): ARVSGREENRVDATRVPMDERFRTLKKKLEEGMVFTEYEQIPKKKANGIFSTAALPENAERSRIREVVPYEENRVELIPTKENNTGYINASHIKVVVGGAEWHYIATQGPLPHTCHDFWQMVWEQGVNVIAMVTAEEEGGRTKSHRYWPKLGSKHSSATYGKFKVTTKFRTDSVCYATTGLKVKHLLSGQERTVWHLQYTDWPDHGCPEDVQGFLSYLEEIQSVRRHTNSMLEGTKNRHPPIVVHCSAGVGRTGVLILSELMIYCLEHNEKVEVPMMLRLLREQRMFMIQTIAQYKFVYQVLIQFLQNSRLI
In words: PTP assay, PTPD2. The settings on record: for Km / kcat / kcat/KM x10^6: catalytic domain, 100 mM HEPES pH 7.4, monitored at 282 nm. In short, it runs like this: as §1

In another assay the target is T5, PTPRO (Homo sapiens, UniProt Q16827).
T5 sequence (Q16827 938-1195 limits assumed): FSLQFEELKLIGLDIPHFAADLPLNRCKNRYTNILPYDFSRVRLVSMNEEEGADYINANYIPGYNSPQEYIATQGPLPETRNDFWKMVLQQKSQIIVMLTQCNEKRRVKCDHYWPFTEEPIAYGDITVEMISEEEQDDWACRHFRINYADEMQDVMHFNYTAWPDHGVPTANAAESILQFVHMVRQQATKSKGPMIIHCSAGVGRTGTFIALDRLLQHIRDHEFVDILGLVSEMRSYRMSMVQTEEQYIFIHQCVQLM
In words: PTP assay, PTPRO. The conditions noted are these: for Km / kcat / kcat/KM x10^6: catalytic domain, 100 mM HEPES pH 7.4, monitored at 282 nm.

A further assay concerns the target PTPRA (Homo sapiens, UniProt P18433). In words: PTP assay, PTPRA. An outline of the steps: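 His-tagged PTPRA catalytic domain (aa 224–802), expressed in E. coli. Dephosphorylation was followed continuously at 282 nm (Δε = 1102 M−1 cm−1). Initial rates were fitted to Michaelis-Menten or V = kcat[E][S]/KM, or full progress curves were fitted to depletion.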
The next assay addresses T6, PTPD1 (Homo sapiens, UniProt Q16825).
T6 sequence (Q16825 875-1174): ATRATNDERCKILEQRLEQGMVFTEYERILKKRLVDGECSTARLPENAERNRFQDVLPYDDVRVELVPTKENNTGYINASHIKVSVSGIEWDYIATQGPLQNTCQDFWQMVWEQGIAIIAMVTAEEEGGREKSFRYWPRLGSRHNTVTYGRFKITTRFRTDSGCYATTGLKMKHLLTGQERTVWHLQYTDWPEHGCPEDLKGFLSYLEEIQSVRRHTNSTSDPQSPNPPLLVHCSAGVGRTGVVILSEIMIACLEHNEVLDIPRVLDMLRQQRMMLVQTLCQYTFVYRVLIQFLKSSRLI
In words: PTP assay, PTPD1. In short, it runs like this: as §1

Where [1] appears, read: catalytic domain, 100 mM HEPES pH 7.4, monitored at 282 nm.
Setting [2] is: kcat/KM of neutral peptide over basic Ac-YRKRFpYRYKF-NH2.
Where [3] appears, read: kcat/KM of acidic peptide over basic Ac-YRKRFpYRYKF-NH2.
Setting [4] is: kcat/KM of acidic peptide over neutral Ac-SASASpYSASA-NH2.

For the substance Ac-SASASpYSASA-NH2, the “kcat/KM x10^6” value at HePTP (setting [1]) is given as 0.0006 x10^6 M^−1 s^−1; on PTPRB it was 2.2 x10^6 M^−1 s^−1; at PTPRC it was 2.0 x10^6 M^−1 s^−1; at PTPH1, 0.44 x10^6 M^−1 s^−1; on PTPD2, 0.013 x10^6 M^−1 s^−1; on PTPRO, 0.94 x10^6 M^−1 s^−1. For the same substance, the “kcat/KM x10^6” value is 0.023 x10^6 M^−1 s^−1 on PTPRA (setting [1]) and 0.0000038 x10^6 M^−1 s^−1 at PTPD1 (setting [1]). Besides, the Km on PTPRB turned out to be 26 ± 1 µM; at PTPRC, 170 ± 20 µM; at PTPH1, 5.8 ± 0.7 µM; on PTPD2, 9.4 ± 0.4 µM; at PTPRO it was 250 ± 10 µM. Moreover, the kcat on PTPRB is 56 ± 2 s⁻¹; at PTPRC, 340 ± 50 s⁻¹; at PTPH1 it was 2.5 ± 0.2 s⁻¹; at PTPD2, 0.12 ± 0.006 s⁻¹; on PTPRO it was 240 ± 8 s⁻¹. Also, the “Neutral/Basic ratio of kcat/KM values” on PTPRB (setting [2]) was 77; at PTPRC (setting [2]) it was 41; on PTPD2 (setting [2]) it was 160; at PTPRO (setting [2]), 18; on PTPRA (setting [2]), 0.5; at PTPD1 (setting [2]) it was 0.7.

Consider Ac-YDEDFpYDYEF-NH2, for which the Michaelis constant (Km) at HePTP (setting [1]) was 280 ± 25 µM; at PTPRB it was 1.8 ± 0.4 µM; on PTPRC, 7 ± 0.9 µM; at PTPH1 it was 0.28 ± 0.02 µM; on PTPD2, 0.7 ± 0.09 µM; on PTPRO it was 5.7 ± 0.8 µM. The results for the Michaelis-Menten constant (Km) at PTPRA (setting [1]) and at PTPD1 (setting [1]) were 260 ± 30 µM and 26 ± 5 µM, respectively. Moreover, the kcat at HePTP (setting [1]) amounted to 7.0 ± 0.3 s⁻¹; at PTPRB, 55 ± 2 s⁻¹; on PTPRC, 300 ± 20 s⁻¹; at PTPH1, 2.4 ± 0.06 s⁻¹; on PTPD2, 0.073 ± 0.003 s⁻¹; on PTPRO, 200 ± 10 s⁻¹. Further, the kcat at PTPRA (setting [1]) was 19 ± 0.6 s⁻¹; at PTPD1 (setting [1]) it was 0.032 ± 0.005 s⁻¹. Besides, the “kcat/KM x10^6” value on HePTP (setting [1]) is given as 0.025 x10^6 M^−1 s^−1; at PTPRB it was 31 x10^6 M^−1 s^−1; at PTPRC, 43 x10^6 M^−1 s^−1; on PTPH1, 8.8 x10^6 M^−1 s^−1; on PTPD2, 0.11 x10^6 M^−1 s^−1; on PTPRO, 35 x10^6 M^−1 s^−1. Further, the “kcat/KM x10^6” value is listed as 0.075 x10^6 M^−1 s^−1 at PTPRA (setting [1]) and 0.0012 x10^6 M^−1 s^−1 on PTPD1 (setting [1]). The “Acidic/Basic ratio of kcat/KM values” at HePTP (setting [3]) came to 2500; at PTPRB (setting [3]), 1100; on PTPRC (setting [3]) it was 880; at PTPH1 (setting [3]), 2600; at PTPD2 (setting [3]) it was 1300; at PTPRO (setting [3]) it was 660. Moreover, the “Acidic/Basic ratio of kcat/KM values” on PTPRA (setting [3]) is recorded as 2; on PTPD1 (setting [3]), 220. The “Acidic/Neutral ratio of kcat/KM values” turned out to be 42 at HePTP (setting [4]); 14 on PTPRB (setting [4]); 22 on PTPRC (setting [4]); 20 on PTPH1 (setting [4]); 8 on PTPD2 (setting [4]); 37 at PTPRO (setting [4]). For the same substance, the “Acidic/Neutral ratio of kcat/KM values” was 3 on PTPRA (setting [4]) and 330 at PTPD1 (setting [4]).

In the case of Ac-YRKRFpYRYKF-NH2, the “kcat/KM x10^6” value at HePTP (setting [1]) is on record as 0.000010 x10^6 M^−1 s^−1; on PTPRB, 0.028 x10^6 M^−1 s^−1; at PTPRC it was 0.049 x10^6 M^−1 s^−1; on PTPH1, 0.0033 x10^6 M^−1 s^−1; at PTPD2 it was 0.000082 x10^6 M^−1 s^−1; at PTPRO, 0.053 x10^6 M^−1 s^−1. The figures for the “kcat/KM x10^6” value at PTPRA (setting [1]) and at PTPD1 (setting [1]) were 0.045 x10^6 M^−1 s^−1 and 0.0000057 x10^6 M^−1 s^−1, respectively.

By Km is commonly meant the substrate concentration at which the rate is half of its maximum. A word on the kcat: it is the maximal rate divided by the concentration of active sites.

These data come from PMC3954597 (Biochemistry, 2014).
